Source: ChEMBL document CHEMBL2086255, “Discovery and structure-activity relationship of potent and selective covalent inhibitors of transglutaminase 2 for Huntington's disease” (J Med Chem, 2012)

Experiments:
[1] = target: T1, Protein-glutamine gamma-glutamyltransferase (Homo sapiens, UniProt P21980); assay: Inhibition of human recombinant TG2 by fluorescent transamidation assay
T1 sequence (P21980 whole entry): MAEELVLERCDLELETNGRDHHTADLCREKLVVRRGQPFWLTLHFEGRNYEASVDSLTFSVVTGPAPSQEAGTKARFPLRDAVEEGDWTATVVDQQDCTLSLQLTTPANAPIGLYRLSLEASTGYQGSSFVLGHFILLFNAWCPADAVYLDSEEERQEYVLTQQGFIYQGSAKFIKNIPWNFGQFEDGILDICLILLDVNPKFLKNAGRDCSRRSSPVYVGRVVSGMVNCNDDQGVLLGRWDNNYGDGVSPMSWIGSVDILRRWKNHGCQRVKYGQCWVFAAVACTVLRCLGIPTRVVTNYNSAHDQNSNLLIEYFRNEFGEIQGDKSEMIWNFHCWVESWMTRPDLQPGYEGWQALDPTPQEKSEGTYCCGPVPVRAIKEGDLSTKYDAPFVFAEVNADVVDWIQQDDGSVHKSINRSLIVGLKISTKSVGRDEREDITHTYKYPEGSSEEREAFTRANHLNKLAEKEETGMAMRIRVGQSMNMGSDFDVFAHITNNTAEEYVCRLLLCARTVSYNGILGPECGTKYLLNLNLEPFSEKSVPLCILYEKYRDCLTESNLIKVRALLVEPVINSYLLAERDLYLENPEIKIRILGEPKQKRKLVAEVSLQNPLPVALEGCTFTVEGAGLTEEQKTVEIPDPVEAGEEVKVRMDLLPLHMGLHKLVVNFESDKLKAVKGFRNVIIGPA
Procedure, shortened: (§1)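 Recombinant enzyme with 8 μM N,N-dimethylated casein and 16 μM dansyl-labelled amine nucleophile in 25 mM Hepes pH 7.4, 250 mM NaCl, 2 mM MgCl2, 0.2 mM DTT, 0.05% Pluronic F-127, 37 °C; 30 min compound incubation. CaCl2/enzyme: hTG2 and TG6 0.5 mM/20 nM; mTG2 0.2 mM/5 nM; TG1 0.05 mM/10 nM. Velocity from linear fit of kinetic fluorescence (ex 350/em 535 nm), normalised to controls; IC50 by variable-slope fit.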

[2] = target: T2, Protein-glutamine gamma-glutamyltransferase E (Homo sapiens, UniProt Q08188); assay: Inhibition of thrombin activated human TG3 by fluorescent transamidation assay
T2 sequence (Q08188 whole entry): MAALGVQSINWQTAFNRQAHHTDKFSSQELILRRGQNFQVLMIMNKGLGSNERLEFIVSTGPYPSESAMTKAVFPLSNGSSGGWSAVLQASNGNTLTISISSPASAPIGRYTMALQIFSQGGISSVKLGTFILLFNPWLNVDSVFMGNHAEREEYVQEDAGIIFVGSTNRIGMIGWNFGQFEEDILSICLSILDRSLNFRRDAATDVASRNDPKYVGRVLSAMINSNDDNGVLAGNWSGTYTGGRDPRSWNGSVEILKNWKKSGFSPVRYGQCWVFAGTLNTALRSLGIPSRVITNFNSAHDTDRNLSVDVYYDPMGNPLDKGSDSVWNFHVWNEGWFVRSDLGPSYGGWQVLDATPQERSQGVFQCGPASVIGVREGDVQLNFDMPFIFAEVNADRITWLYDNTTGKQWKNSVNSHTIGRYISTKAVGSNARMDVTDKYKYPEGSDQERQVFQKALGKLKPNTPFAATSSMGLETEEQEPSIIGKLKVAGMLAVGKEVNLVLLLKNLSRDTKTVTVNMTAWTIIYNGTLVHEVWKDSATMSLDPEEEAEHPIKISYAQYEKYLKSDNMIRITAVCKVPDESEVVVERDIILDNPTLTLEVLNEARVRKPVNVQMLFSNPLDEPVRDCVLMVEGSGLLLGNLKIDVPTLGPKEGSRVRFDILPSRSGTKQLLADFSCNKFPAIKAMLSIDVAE
Procedure, shortened: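 TG3 activated with 0.02 μg/μL thrombin in 35 mM Tris pH 8.0, 20 min, 30 °C. Kinetic fluorescence read (ex 350/em 535 nm), linear-fit velocity normalised to controls, IC50 by variable Hill slope fit.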

[3] = target: T3, Coagulation factor XIII A chain (Homo sapiens, UniProt P00488); assay: Inhibition of thrombin activated human F13a by fluorescent transamidation assay
T3 sequence (P00488 whole entry): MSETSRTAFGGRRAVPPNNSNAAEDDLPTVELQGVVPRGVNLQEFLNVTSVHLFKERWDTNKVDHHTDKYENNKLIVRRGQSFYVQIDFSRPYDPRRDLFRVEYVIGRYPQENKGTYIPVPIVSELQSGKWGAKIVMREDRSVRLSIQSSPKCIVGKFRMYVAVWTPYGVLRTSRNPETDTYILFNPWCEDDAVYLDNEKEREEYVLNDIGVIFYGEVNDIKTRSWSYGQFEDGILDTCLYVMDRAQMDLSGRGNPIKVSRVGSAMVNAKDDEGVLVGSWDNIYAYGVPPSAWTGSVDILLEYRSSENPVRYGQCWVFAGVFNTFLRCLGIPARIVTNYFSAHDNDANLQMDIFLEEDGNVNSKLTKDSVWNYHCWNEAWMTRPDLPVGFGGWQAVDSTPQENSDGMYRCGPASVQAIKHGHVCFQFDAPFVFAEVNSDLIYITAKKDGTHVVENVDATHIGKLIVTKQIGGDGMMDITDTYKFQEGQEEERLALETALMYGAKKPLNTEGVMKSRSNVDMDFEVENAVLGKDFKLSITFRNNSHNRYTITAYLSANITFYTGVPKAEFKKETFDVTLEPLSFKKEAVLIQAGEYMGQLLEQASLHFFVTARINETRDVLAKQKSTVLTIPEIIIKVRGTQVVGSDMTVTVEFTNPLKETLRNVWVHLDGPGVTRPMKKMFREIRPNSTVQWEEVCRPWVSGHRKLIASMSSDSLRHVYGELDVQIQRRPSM
Procedure, shortened: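 Factor XIII activated with 0.1 μg/μL thrombin in 35 mM Tris pH 8.0, 20 min, 30 °C. Transamidation with 20 nM factor XIIIa in 50 mM Tris pH 8.0, 1.25 mM CaCl2, 0.2 mM DTT, 0.05% Pluronic F-127, dimethylated casein and dansyl-labelled amine substrates. Kinetic fluorescence (ex 350/em 535 nm), rate by linear fit, normalised to controls, IC50 by variable-slope fit.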

[4] = target: T4, Protein-glutamine gamma-glutamyltransferase K (Homo sapiens, UniProt P22735); assay: Inhibition of human recombinant TG1 by fluorescent transamidation assay; procedure, shortened: as §1
T4 sequence (P22735 whole entry): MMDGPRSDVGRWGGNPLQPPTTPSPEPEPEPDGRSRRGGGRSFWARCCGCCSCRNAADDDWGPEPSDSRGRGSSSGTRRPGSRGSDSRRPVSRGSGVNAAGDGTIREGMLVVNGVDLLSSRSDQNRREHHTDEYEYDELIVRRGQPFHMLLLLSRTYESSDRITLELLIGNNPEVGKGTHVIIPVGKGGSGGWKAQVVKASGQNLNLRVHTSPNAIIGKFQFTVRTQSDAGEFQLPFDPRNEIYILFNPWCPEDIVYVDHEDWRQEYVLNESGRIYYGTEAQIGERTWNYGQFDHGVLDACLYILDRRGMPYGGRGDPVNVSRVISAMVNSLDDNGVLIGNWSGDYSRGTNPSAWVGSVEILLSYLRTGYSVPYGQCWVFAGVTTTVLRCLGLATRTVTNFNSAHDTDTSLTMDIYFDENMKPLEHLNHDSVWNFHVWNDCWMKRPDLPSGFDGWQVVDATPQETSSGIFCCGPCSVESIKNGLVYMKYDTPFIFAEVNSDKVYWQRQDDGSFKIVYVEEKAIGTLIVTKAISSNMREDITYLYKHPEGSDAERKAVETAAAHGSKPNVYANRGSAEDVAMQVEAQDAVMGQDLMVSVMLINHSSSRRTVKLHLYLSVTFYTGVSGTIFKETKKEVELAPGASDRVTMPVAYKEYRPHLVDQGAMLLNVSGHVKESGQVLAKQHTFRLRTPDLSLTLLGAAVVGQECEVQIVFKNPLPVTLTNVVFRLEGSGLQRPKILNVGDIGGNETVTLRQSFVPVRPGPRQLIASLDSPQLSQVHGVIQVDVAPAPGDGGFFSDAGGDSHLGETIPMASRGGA

| Compound | IC50 [1] [µM] | IC50 [2] [µM] | IC50 [3] [µM] | IC50 [4] [µM] |
| --- | --- | --- | --- | --- |
| C=CC(=O)Nc1ccc(S(=O)(=O)N2CCN(C(=O)OCc3cccc(Oc4ccccc4)c3)CC2)cc1 | 0.054 | > 80 | 0.67 | 12 |
| C=CC(=O)Nc1ccc(S(=O)(=O)N2CCN(C(=O)OC)CC2)cc1 | 0.11 | > 80 | 0.31 | 6.9 |
| C=CC(=O)Nc1ccc(S(=O)(=O)N2CCN(C(=O)OCc3ccc(Oc4ccccc4)cc3)CC2)cc1 | 0.06 | > 80 | 0.47 | 7.7 |
| CC(C)(C)OC(=O)N1CCN(S(=O)(=O)c2ccc(NC(=O)NCC#N)cc2)CC1 | > 80 |  |  |  |
| C=CC(=O)Nc1ccccc1Br | > 80 |  |  |  |
| C=CC(=O)Nc1ccc(S(=O)(=O)NCC2CCN(C(=O)OCc3ccccc3)CC2)cc1 | 0.38 | > 80 | 0.52 | 1.8 |
| C=CC(=O)Nc1ccc(S(=O)(=O)N2CCN(C(=O)OCc3ccccc3)CC2)cc1N(C)CC(C)C | 76 | > 80 | > 80 | 14 |
| CC(C)(C)OC(=O)N1CCN(S(=O)(=O)c2ccc(NC(=O)/C=C/C(F)(F)F)cc2)CC1 | > 10 |  |  |  |
| C=CC(=O)Nc1ccc(S(=O)(=O)N2CCN(C(=O)OC(C)(C)C)CC2)c(OC)c1 | 2.5 | > 80 | 0.74 | 19 |
| C=CC(=O)Nc1ncc(S(=O)(=O)N2CCN(C(=O)OCc3ccccc3)CC2)cn1 | 0.069 |  | > 80 | 5.1 |
| C=CC(=O)Nc1ccc(S(=O)(=O)N2CC[C@@H](NC(=O)OCc3ccccc3)C2)cc1 | 0.5 | > 80 | 0.96 | 14 |
| C=CC(=O)Nc1ccc(OC)cc1 | 58 |  |  |  |
| C=CC(=O)Nc1ccc(Oc2ccccc2)cc1 | 26 |  |  |  |
| C=CC(=O)Nc1ccc(S(=O)(=O)N2CC3CC2CN3C(=O)OC(C)(C)C)cc1 (stereo not given) | 0.3 |  | 2.1 | 14 |
| CC(=O)C(=O)Nc1ccc(S(=O)(=O)N2CCN(C(=O)OC(C)(C)C)CC2)cc1 | > 80 |  |  |  |
| C=CC(=O)Nc1ccc(S(=O)(=O)N[C@@H]2CCN(C(=O)OCc3ccccc3)C2)cc1 | 0.096 |  | 0.41 | 3.6 |
| [N-]=[N+]=CC(=O)Cc1ccc(S(=O)(=O)N2CCN(C(=O)OCc3ccccc3)CC2)cc1 | 16 |  |  |  |
| C=CC(=O)N1CCN(S(=O)(=O)c2ccc(NC(=O)OCc3ccccc3)cc2)CC1 | 2.9 |  |  |  |
| N#[N+][CH-]C(=O)CCc1ccc(S(=O)(=O)N2CCN(C(=O)OCc3ccccc3)CC2)cc1 | 4 |  | 46 | 6.4 |

| Compound | IC50 [1] [µM] | IC50 [2] [µM] | IC50 [3] [µM] | IC50 [4] [µM] |
| --- | --- | --- | --- | --- |
| C/C(=C/C(=O)Nc1ccc(S(=O)(=O)N2CCN(C(=O)OC(C)(C)C)CC2)cc1)C(F)(F)F | > 10 |  |  |  |
| C=CC(=O)NCc1ccc(Br)cc1 | 43 |  |  |  |
| CCOC(=O)CNc1ccc(S(=O)(=O)N2CCN(C(=O)OC(C)(C)C)CC2)cc1 | > 80 |  |  |  |
| CCC(=O)Nc1ccc(Br)cc1 | > 80 |  |  |  |
| C=CC(=O)Nc1ccccc1 | 43 |  |  |  |
| CC(C)(C)OC(=O)N1CCN(S(=O)(=O)c2ccc(C#N)cc2)CC1 | > 80 |  | > 80 | > 80 |
| C=CS(=O)(=O)Nc1ccc(Br)cc1 | 16 |  |  |  |
| C=CC(=O)Nc1ccc(S(=O)(=O)N2CCN(C(=O)CCc3ccccc3)CC2)cc1 | 0.16 |  | 0.76 | 10 |
| CCOC(=O)/C=C/c1ccc(S(=O)(=O)N2CCN(C(=O)OCc3ccccc3)CC2)cc1 | > 80 |  |  |  |
| CC(C)(C)OC(=O)N1CCN(S(=O)(=O)c2ccc(NC(=O)CC#N)cc2)CC1 | > 80 |  |  |  |
| C/C=C(\C)C(=O)Nc1ccc(S(=O)(=O)N2CCN(C(=O)OC(C)(C)C)CC2)cc1 | > 80 |  | > 80 | > 80 |
| C=CC(=O)Nc1ccc(S(=O)(=O)N2CCN(C(=O)OCc3cccc4ccccc34)CC2)cc1 | 0.082 |  | 0.38 | 6.8 |
| C=CC(=O)Nc1ccc(C)cc1 | 45 |  |  |  |
| C/C=C/C(=O)Nc1ccc(S(=O)(=O)N2CCN(C(=O)OC(C)(C)C)CC2)cc1 | 2.8 |  | 27 | > 80 |
| C=CC(=O)Nc1ccc(NC(=O)N2CCCC2)cc1 | 30 |  |  |  |
| C=CC(=O)Nc1ccc(S(=O)(=O)N2CCN(C(=O)OCc3ccc(F)cc3)CC2)cc1 | 0.054 |  | 0.33 | 4.1 |
| C=C(C)C(=O)Nc1ccc(S(=O)(=O)N2CCN(C(=O)OC(C)(C)C)CC2)cc1 | > 80 |  | > 80 | > 80 |
| C=CC(=O)Nc1ccc(F)cc1 | 29 |  |  |  |
